According to ChEMBL document CHEMBL2202974 (J Med Chem, 2011):

Legend:
Brain [1] = experiment: Drug uptake in rat brain at 6 ug/ml, iv up to 1 hr by LC/MS analysis; type: ADME, organism-based; details: in vivo
Procedure, shortened: (§1)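 Male Sprague-Dawley rats (230–280 g), non-anesthetised. Ligand in 25% β-cyclodextrin diluted to 6 μg/mL and given iv via tail vein at 0.5 mL/kg (3 μg/kg), n = 3–4 per group. Rats killed at 10, 20, 40 or 60 min. Hypothalamus and striatum extracted in acetonitrile/0.1% formic acid and quantified by LC-MS/MS against spiked brain standards. Result expressed as %SUV.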

Brain [2] = experiment: Drug uptake in rat brain at 6 ug/ml, iv after 1 hr by LC/MS analysis; type: ADME, organism-based; details: in vivo; procedure, shortened: as §1
Brain [3] = experiment: Drug uptake in rat brain at 6 ug/ml, iv at 10 mins by LC/MS analysis; type: ADME, organism-based; details: in vivo; procedure, shortened: as §1
[4] = Lipophilicity, log D of the compound by shake flask method; type: physicochemical; details: octanol/water
Procedure, shortened: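 Shake-flask log D at pH 7.4 on the nonradioactive compound. Each enantiomer was measured.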

[5] = Drug uptake in monkey amygdala at 4.92 to 6.6 mCi, iv administered as bolus dose measured at 120 mins by PET imaging analysis; type: ADME, organism-based, Macaca mulatta; details: rhesus monkey, in vivo, 2 h
[6] = Drug uptake in SB612111-pretreated monkey amygdala at 4.92 to 6.6 mCi, iv administered at 10 mins post SB612111-treatment measured within 10 mins by PET imaging analysis; type: ADME, organism-based, Macaca mulatta; details: rhesus monkey, in vivo
[7] = Drug uptake in monkey cerebellum at 4.92 to 6.6 mCi, iv administered as bolus dose measured up to 20 mins by PET imaging analysis; type: ADME, organism-based, Macaca mulatta; details: rhesus monkey, in vivo
[8] = Drug uptake in monkey amygdala at 4.92 to 6.6 mCi, iv administered as bolus dose measured up to 20 mins by PET imaging analysis; type: ADME, organism-based, Macaca mulatta; details: rhesus monkey, in vivo
[9] = Drug uptake in SB612111-pretreated monkey lateral temporal cortex at 4.92 to 6.6 mCi, iv administered at 10 mins post SB612111-treatment measured from 10 to 120 mins by PET imaging analysis; type: ADME, organism-based, Macaca mulatta; details: rhesus monkey, in vivo
[10] = Drug uptake in SB612111-pretreated monkey amygdala at 4.92 to 6.6 mCi, iv administered at 10 mins post SB612111-treatment measured from 10 to 120 mins by PET imaging analysis; type: ADME, organism-based, Macaca mulatta; details: rhesus monkey, in vivo
[11] = Drug uptake in SB612111-pretreated monkey caudate at 4.92 to 6.6 mCi, iv administered at 10 mins post SB612111-treatment measured within 10 mins by PET imaging analysis; type: ADME, organism-based, Macaca mulatta, Caudate nucleus; details: rhesus monkey, in vivo
[12] = Drug uptake in SB612111-pretreated monkey lateral temporal cortex at 4.92 to 6.6 mCi, iv administered at 10 mins post SB612111-treatment measured within 10 mins by PET imaging analysis; type: ADME, organism-based, Macaca mulatta; details: rhesus monkey, in vivo
[13] = Drug uptake in SB612111-pretreated monkey caudate at 4.92 to 6.6 mCi, iv administered at 10 mins post SB612111-treatment measured from 10 to 120 mins by PET imaging analysis; type: ADME, organism-based, Macaca mulatta, Caudate nucleus; details: rhesus monkey, in vivo
[14] = Drug uptake in SB612111-pretreated monkey hypothalamus at 4.92 to 6.6 mCi, iv administered at 10 mins post SB612111-treatment measured from 10 to 120 mins by PET imaging analysis; type: ADME, organism-based, Macaca mulatta; details: rhesus monkey, in vivo
[15] = Drug uptake in monkey caudate at 4.92 to 6.6 mCi, iv administered as bolus dose measured up to 20 mins by PET imaging analysis; type: ADME, organism-based, Macaca mulatta, Caudate nucleus; details: rhesus monkey, in vivo
[16] = Drug uptake in SB612111-pretreated monkey cerebellum at 4.92 to 6.6 mCi, iv administered at 10 mins post SB612111-treatment measured within 10 mins by PET imaging analysis; type: ADME, organism-based, Macaca mulatta; details: rhesus monkey, in vivo
[17] = Drug uptake in SB612111-pretreated monkey hypothalamus at 4.92 to 6.6 mCi, iv administered at 10 mins post SB612111-treatment measured within 10 mins by PET imaging analysis; type: ADME, organism-based, Macaca mulatta; details: rhesus monkey, in vivo
[18] = Drug uptake in monkey caudate at 4.92 to 6.6 mCi, iv administered as bolus dose measured at 120 mins by PET imaging analysis; type: ADME, organism-based, Macaca mulatta, Caudate nucleus; details: rhesus monkey, in vivo, 2 h
[19] = Drug uptake in monkey hypothalamus at 4.92 to 6.6 mCi, iv administered as bolus dose measured up to 20 mins by PET imaging analysis; type: ADME, organism-based, Macaca mulatta; details: rhesus monkey, in vivo
[20] = Drug uptake in monkey cerebellum at 4.92 to 6.6 mCi, iv administered as bolus dose measured at 120 mins by PET imaging analysis; type: ADME, organism-based, Macaca mulatta; details: rhesus monkey, in vivo, 2 h
[21] = Drug uptake in SB612111-pretreated monkey cerebellum at 4.92 to 6.6 mCi, iv administered at 10 mins post SB612111-treatment measured from 10 to 120 mins by PET imaging analysis; type: ADME, organism-based, Macaca mulatta; details: rhesus monkey, in vivo
[22] = Drug uptake in monkey lateral temporal cortex at 4.92 to 6.6 mCi, iv administered as bolus dose measured up to 20 mins by PET imaging analysis; type: ADME, organism-based, Macaca mulatta; details: rhesus monkey, in vivo
[23] = Drug uptake in monkey lateral temporal cortex at 4.92 to 6.6 mCi, iv administered as bolus dose measured at 120 mins by PET imaging analysis; type: ADME, organism-based, Macaca mulatta; details: rhesus monkey, in vivo, 2 h
[24] = Drug uptake in monkey hypothalamus at 4.92 to 6.6 mCi, iv administered as bolus dose measured at 120 mins by PET imaging analysis; type: ADME, organism-based, Macaca mulatta; details: rhesus monkey, in vivo, 2 h
[25] = Drug uptake in monkey hypothalamus at 4.92 to 6.6 mCi, iv administered as bolus dose measured at 90 mins by PET imaging analysis; type: ADME, organism-based, Macaca mulatta; details: rhesus monkey, in vivo
[26] = Drug uptake in SB612111-pretreated monkey hypothalamus at 4.92 to 6.6 mCi, iv administered at 10 mins post SB612111-treatment measured from 10 to 90 mins by PET imaging analysis; type: ADME, organism-based, Macaca mulatta; details: rhesus monkey, in vivo
[27] = Drug uptake in monkey lateral temporal cortex at 4.92 to 6.6 mCi, iv administered as bolus dose measured at 90 mins by PET imaging analysis; type: ADME, organism-based, Macaca mulatta; details: rhesus monkey, in vivo
[28] = Drug uptake in SB612111-pretreated monkey lateral temporal cortex at 4.92 to 6.6 mCi, iv administered at 10 mins post SB612111-treatment measured from 10 to 90 mins by PET imaging analysis; type: ADME, organism-based, Macaca mulatta; details: rhesus monkey, in vivo
[29] = Drug uptake in SB612111-pretreated monkey amygdala at 4.92 to 6.6 mCi, iv administered at 10 mins post SB612111-treatment measured from 10 to 90 mins by PET imaging analysis; type: ADME, organism-based, Macaca mulatta; details: rhesus monkey, in vivo
[30] = Drug uptake in SB612111-pretreated monkey cerebellum at 4.92 to 6.6 mCi, iv administered at 10 mins post SB612111-treatment measured from 10 to 90 mins by PET imaging analysis; type: ADME, organism-based, Macaca mulatta; details: rhesus monkey, in vivo
[31] = Drug uptake in monkey cerebellum at 4.92 to 6.6 mCi, iv administered as bolus dose measured at 90 mins by PET imaging analysis; type: ADME, organism-based, Macaca mulatta; details: rhesus monkey, in vivo
[32] = Drug uptake in monkey amygdala at 4.92 to 6.6 mCi, iv administered as bolus dose measured at 90 mins by PET imaging analysis; type: ADME, organism-based, Macaca mulatta; details: rhesus monkey, in vivo
[33] = Drug uptake in monkey caudate at 4.92 to 6.6 mCi, iv administered as bolus dose measured at 90 mins by PET imaging analysis; type: ADME, organism-based, Macaca mulatta, Caudate nucleus; details: rhesus monkey, in vivo
[34] = Drug uptake in SB612111-pretreated monkey caudate at 4.92 to 6.6 mCi, iv administered at 10 mins post SB612111-treatment measured from 10 to 90 mins by PET imaging analysis; type: ADME, organism-based, Macaca mulatta, Caudate nucleus; details: rhesus monkey, in vivo
Nociceptin receptor = Nociceptin receptor (Homo sapiens, UniProt P41146); experiment: Displacement of [3H]nociceptin from human recombinant NOP receptor expressed in CHO cells after 60 mins by microbeta scintillation counting; type: cell-based
[35] = Lipophilicity, log D of the compound by radiometric method; type: physicochemical; details: octanol/water
Procedure, shortened: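 log D at pH 7.4 measured radiometrically on the carbon-11-labelled form of the ligand. Six determinations, reported as mean ± SD.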

Sequence of Nociceptin receptor (P41146 whole entry): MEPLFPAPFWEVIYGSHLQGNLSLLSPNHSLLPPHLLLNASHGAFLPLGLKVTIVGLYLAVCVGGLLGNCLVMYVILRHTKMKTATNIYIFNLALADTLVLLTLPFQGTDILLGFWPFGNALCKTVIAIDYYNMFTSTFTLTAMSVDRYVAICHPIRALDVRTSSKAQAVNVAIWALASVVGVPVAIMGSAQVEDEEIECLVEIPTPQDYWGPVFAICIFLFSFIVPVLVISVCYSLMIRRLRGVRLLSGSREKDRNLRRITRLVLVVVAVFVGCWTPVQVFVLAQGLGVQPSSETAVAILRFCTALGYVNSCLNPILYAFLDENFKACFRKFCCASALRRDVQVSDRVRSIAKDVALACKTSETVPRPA

CC(C)N(C)C(=O)[C@@H](Cc1ccccc1F)CN1CCC2(CC1)OCCc1cc(F)sc12
Drug uptake (Brain [1]): Active
Drug uptake (Brain [2]): Not Active
SUV (Brain [3]): 453%

CC(C)N(C)C(=O)[C@H](Cc1ccccc1F)CN1CCC2(CC1)OCCc1cc(F)sc12
logD [4]: 4.47

CNC(=O)[C@@H](Cc1ccccc1Cl)CN1CCC2(CC1)OCCc1cc(F)sc12
Drug uptake (Brain [1]): Active
Drug uptake (Brain [2]): Not Active
SUV (Brain [3]): 280%

CNC(=O)[C@H](Cc1ccccc1Cl)CN1CCC2(CC1)OCCc1cc(F)sc12
logD [4]: 3.9

CC(C)N([11CH3])C(=O)[C@@H](Cc1ccccc1F)CN1CCC2(CC1)OCCc1cc(F)sc12
Drug uptake [5]: Not Active
Drug uptake [6]: Active
Drug uptake [7]: Active
Drug uptake [8]: Active
Drug uptake [9]: Not Active
Drug uptake [10]: Not Active
Drug uptake [11]: Active
Drug uptake [12]: Active
Drug uptake [13]: Not Active
Drug uptake [14]: Not Active
Drug uptake [15]: Active
Drug uptake [16]: Active
Drug uptake [17]: Active
Drug uptake [18]: Not Active
Drug uptake [19]: Active
Drug uptake [20]: Not Active
Drug uptake [21]: Not Active
Drug uptake [22]: Active
Drug uptake [23]: Not Active
Drug uptake [24]: Not Active

[11CH3]NC(=O)[C@@H](Cc1ccccc1Cl)CN1CCC2(CC1)OCCc1cc(F)sc12
Drug uptake [25]: Not Active
Drug uptake [6]: Active
Drug uptake [26]: Not Active
Drug uptake [7]: Active
Drug uptake [27]: Not Active
Drug uptake [8]: Active
Drug uptake [28]: Not Active
Drug uptake [29]: Not Active
Drug uptake [30]: Not Active
Drug uptake [31]: Not Active
Drug uptake [11]: Active
Drug uptake [32]: Not Active
Drug uptake [12]: Active
Drug uptake [33]: Not Active
Drug uptake [15]: Active
Drug uptake [16]: Active
Drug uptake [17]: Active
Drug uptake [19]: Active
Drug uptake [34]: Not Active
Drug uptake [22]: Active

NC(=O)[C@@H](Cc1ccccc1Cl)CN1CCC2(CC1)OCCc1cc(F)sc12
Ki (Nociceptin receptor): 0.101 nM

NC(=O)[C@H](Cc1ccccc1Cl)CN1CCC2(CC1)OCCc1cc(F)sc12
Ki (Nociceptin receptor): 17.1 nM

CNC(=O)[C@@H](Cc1ccccc1F)CN1CCC2(CC1)OCCc1cc(F)sc12 [NOP-1A]
Drug uptake (Brain [1]): Active
Drug uptake (Brain [2]): Not Active
logD [35]: 3.41
SUV (Brain [3]): 280%
